# PMC2570394 (Diabetes, 2008)
# Read-outs that look alike come from different tables or passages of the source.
# How the values were obtained:
# normal rats [1] = test: Food intake and body weight during 6-day CB1 antagonist infusion in lean rats; assay type: in vivo, rat; details: 6 days; for body weight / food intake: lean rats
# How it was run: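 Rats on standard chow received test compound for 6 days, either 3 or 5 μg/rat per day icv or 5 μg/rat per day s.c. Both routes used osmotic minipumps. Vehicle was isotonic saline with 0.3% Tween 80. Icv cannula placement was checked by drinking response to icv angiotensin II (5 ng/μl). Vehicle pair-fed rats got the treated group's daily intake before dark onset. Food intake and body weight were recorded daily. n=5–7, means ± SE.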
# DIO rats [2] = assay type: in vivo, rat; details: 6 days
# DIO rats [3] = test: Plasma measurements after central or global CB1 blockade in DIO rats; assay type: in vivo; details: Central CB1 blockade, icv 5 μg/rat per day, 6 days, mean ± SE
# How it was run: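 Diet-induced obese rats (45% high-fat diet, 8 weeks) got test compound 5 μg/rat per day icv for 6 days, alongside vehicle and pair-fed controls. Plasma glucose was measured by the glucose oxidase method, and nonesterified fatty acids by commercial kit. Corticosterone and insulin were measured by double-antibody radioimmunoassay. Means ± SE.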
# [4] = assay type: in vivo, mice (C57BL/6J; details: male, C57BL/6J, mouse, ip, 10 mg/kg
# DIO rats [5] = test: Triglyceride content in epididymal WAT and plasma of DIO rats; assay type: in vivo, rat; details: 6 days
# How it was run: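 Diet-induced obese rats received test compound for 6 days, either 5 μg/day icv by minipump or 10 mg/kg per day i.p., alongside vehicle and pair-fed groups. Lipids were extracted from epididymal WAT. After the organic solvent was evaporated, triglyceride was measured enzymatically in duplicate. Plasma triglyceride was measured by commercial kit. n=5–7, means ± SE.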
# normal rats [6] = test: Quantitative RT-PCR of lipid metabolism enzymes in WAT and liver of lean rats; assay type: in vivo, rat; details: 6 days
# How it was run: (§1)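 Lean or diet-induced obese rats received 6-day treatment with vehicle and pair-fed controls. Epididymal WAT and liver were freeze-clamped and kept at −80°C. Real-time qPCR used SYBR Green, ~70 ng template cDNA and primers at 0.5 μmol/l final. Relative levels came from a standard curve and were normalised to ribosomal protein S29 in WAT and cyclophilin A in liver. n=5–7, means ± SE.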
# DIO rats [7] = assay type: in vivo, rat
# How it was run: as §1
# DIO rats [8] = assay type: in vivo, rat; details: 6 days; remark: listed apart in the source
# How it was run: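 Male Sprague-Dawley rats were fed a 45% high-fat diet for 8 weeks, then given vehicle or test compound for 6 days, with a vehicle pair-fed group. They were fasted overnight and anaesthetised with pentobarbital 50 mg/kg i.p. Clamps were run basal and insulin-stimulated (200 mU/ml) with D-[U-14C]glucose infusion (5 μCi/ml). A 2-deoxy-D-[1-3H]glucose bolus (30 μCi/rat) followed, and tissue 2-DG-6-P gave a utilisation index in ng/min/mg. n=5–7.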
# [9] = system: diet-induced obese (DIO) mice; details: cited from earlier work
# Zucker rats = details: cited from earlier work
# [10] = system: isolated soleus muscle of ob/ob mice; details: cited from earlier work
# rat = details: acute intracerebroventricular injection, 3 μg/rat per day; cited from earlier work
# obese Zucker rats = details: 30 mg/kg, 8 weeks; cited from earlier work
# CB1 receptor = details: by reducing food intake and increasing energy expenditure and fat oxidation; cited from earlier work
# [11] = intracerebroventricular 3 μg/rat per day
# [12] = intracerebroventricular 5 μg/rat per day
# [13] = peripheral 5 μg/rat per day via subcutaneous minipumps
# [14] = normal rats, icv 5 μg/day, similar in vehicle pair-fed group
# [15] = ip 10 mg/kg, 6 days, independent of hypophagia
smiles,measurement,setting,value
"Cc1c(C(=O)NN2CCCCC2)nn(-c2ccc(Cl)cc2Cl)c1-c1ccc(Cl)cc1 [SR141716, Rimonabant]",body weight,normal rats [1]; [11],no effect
same,food intake,normal rats [1]; [11],no effect
same,body weight,normal rats [1]; [12],loss of body weight
same,body weight,normal rats [1]; [13],unable to detect changes
same,food intake,normal rats [1]; [13],unable to detect changes
same,decrease in food intake,"normal rats [1]; normal rats, intracerebroventricular 5 μg/rat per day",17%
same,decrease in food intake,DIO rats [2]; [12],31%
same,body weight,"DIO rats [2]; intracerebroventricular 5 μg/rat per day, mimicked by pair feeding",loss of body weight
same,decrease in food consumption,"DIO rats [2]; intraperitoneal 10 mg/kg per day, P < 0.01",40%
same,Corticosterone (plasma),DIO rats [3],59.77 ± 7.26 ng/mL
same,Glucose (plasma),DIO rats [3],3.78 ± 0.12 mmol/L
same,Insulin (plasma),DIO rats [3],0.58 ± 0.12 ng/mL
same,Nonesterified fatty acids (plasma),DIO rats [3],0.66 ± 0.13 mmol/L
same,Cmax,[4]; brain,1010 ± 384 ng/g
same,concentration at 25.1 h,[4]; brain,186 ± 37.5 ng/g
same,half-life,[4]; brain,9.44 h
same,Cmax,[4]; serum,258 ± 58.9 ng/mL
same,concentration at 25.1 h,[4]; serum,20.5 ± 9.25 ng/mL
same,half-life,[4]; serum,6.33 h
same,triglyceride levels in WAT,DIO rats [5]; icv 5 μg/day,did not modify
same,triglyceride levels in plasma,DIO rats [5]; icv 5 μg/day,did not modify
same,WAT triglyceride content,"DIO rats [5]; ip 10 mg/kg, not observed in vehicle pair-fed group",decreased
same,WAT mRNA expression of lipid metabolism enzymes,"normal rats [6]; lean rats, 5 μg/rat per day given peripherally",no change
same,liver gene expression of key enzymes regulating triglyceride metabolism,"normal rats [6]; lean rats, icv 5 μg/day",No significant difference
same,WAT expression of CPT-1,normal rats [6]; [14],increased
same,"WAT expression of genes promoting lipogenesis and triglyceride storage (FAS, SCD-1, ACCα, LPL)",normal rats [6]; [14],markedly reduced
same,expression of hormone-sensitive lipase and adipose triglyceride lipase,"DIO rats [7]; WAT, drug treatment (data not shown)",not modified
same,WAT CPT-1 expression,"DIO rats [7]; icv 5 μg/day, 6 days",trend toward an increase
same,WAT SCD-1 expression,"DIO rats [7]; icv 5 μg/day, 6 days, also present in pair-fed group",decrease
same,liver SCD-1 expression,"DIO rats [7]; icv 5 μg/day, 6 days, similar decrease in vehicle pair-fed animals",decreased
same,liver gene expression of lipid metabolism enzymes,"DIO rats [7]; ip 10 mg/kg, 6 days",No modification
same,liver expression of glucose-6-phosphatase,"DIO rats [7]; ip 10 mg/kg, 6 days, also in vehicle pair-fed group",marked decrease
same,WAT CPT-1 expression,DIO rats [7]; [15],increase
same,WAT SCD-1 expression,DIO rats [7]; [15],decrease
same,overall insulin sensitivity,DIO rats [8]; icv 5 μg/day,failed to elicit any change
same,glucose infusion rate (GIR),"DIO rats [8]; icv 5 μg/day, vs vehicle",identical
same,glucose uptake in skeletal muscle and WAT,"DIO rats [8]; icv 5 μg/day, vs vehicle",identical
same,hepatic glucose production (HGP),"DIO rats [8]; icv 5 μg/day, vs vehicle",identical
same,overall insulin sensitivity,DIO rats [8]; ip 10 mg/kg,enhanced
same,hepatic glucose production (HGP),"DIO rats [8]; ip 10 mg/kg, comparable in vehicle pair-fed rats",suppressed
same,glucose utilization by adipose tissue,"DIO rats [8]; ip 10 mg/kg, food-independent effect",increased
same,glucose infusion rate (GIR),"DIO rats [8]; ip 10 mg/kg, similar increase in vehicle pair-fed group",higher
same,body weight,[9],maintained reduction
same,food intake,[9],transient suppression
same,body weight,Zucker rats,maintained reduction
same,food intake,Zucker rats,transient suppression
same,glucose uptake,[10],increases
same,food intake,rat,decreases
same,hepatic lipid metabolism,obese Zucker rats,food intake–independent effect
C[C@H](NC(=O)C(C)(C)Oc1ccc(C(F)(F)F)cn1)[C@@H](Cc1ccc(Cl)cc1)c1cccc(C#N)c1 [taranabant],body weight,CB1 receptor,weight loss
